# Experimental data reported in publication PMC5598375 (Toxicology Reports, 2014).
# “Also recorded” adds a separate entry of the source.
# How the values were obtained:
# [1] = test system: 48 h-larvae mwh +/+ flr^3; experiment: Wing spot test; assay type: in vivo, Drosophila melanogaster; details: for Total spots, statistical diagnosis / Small single spots (1-2 cells), statistical diagnosis: m = 2; for Total spots, statistical diagnosis / Large single spots (>cells), statistical diagnosis / Small single spots (1-2 cells), statistical diagnosis: vs negative control; for Large single spots (>cells), statistical diagnosis: m = 5
# Outline: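 Crosses: mwh/mwh females × flr3/TM3,Bds males mated 2 h, eggs laid over 2 h. 48 h larvae were collected on 20% sucrose, washed in 24 ± 1 °C water, held 24 h in the dark on filter paper with PP-IX (0–69 mM in 5% sucrose), then fed CrO3 (0.025–2.5 mM) in instant medium, in triplicate. Non-Ser wings were scored at 40× for small (1–2 cells), large and twin spots. Frei–Würgler one-sided test, α=β=0.05, m multiplication factor.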
# 48 h-larvae mwh+/+flr^3 = experiment: Wing spot test; assay type: in vivo, Drosophila melanogaster; details: CrO3 0.025–2.5 mM
# [2] = test system: 48 h-old mwh+/+flr^3 larvae; experiment: Toxicity test; assay type: in vivo, Drosophila melanogaster; details: for % of non-viable larvae / No. of viable larvae ± SEM: 500 larvae
# [3] = test system: 48 h-old mwh +/+ flr^3 larvae; experiment: Wing spot test, PP-IX pretreatment then 20 Gy gamma rays; assay type: in vivo, Drosophila melanogaster; details: for Large single spots (>cells) per wing / Large single spots (>cells), number of spots / Small single spots (1-2 cells) per wing / Small single spots (1-2 cells), number of spots / Total spots per wing / Total spots, number of spots / Twin spots per wing / Twin spots, number of spots: 80 wings; for Small single spots (1-2 cells), statistical diagnosis / Total spots, statistical diagnosis: m = 2
# Outline: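 48 h-old mwh/flr3 larvae were pretreated 24 h in the dark on filter paper with PP-IX (0, 0.69, 6.9, 69 mM in 5% sucrose). Each group was then split: one half received 20 Gy from a Co-60 source (dose rate up to 1259.44 Gy/h), the other stayed unirradiated. Larvae were reared on hydrated instant medium to eclosion. Wing spots were scored by SMART and analysed by Frei–Würgler statistics, m multiplication factor.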
# rats of the CF1 strain = details: cited from earlier work
# Drosophila strain = details: chronic treatment, cited from earlier work
# [4] = test system: somatic cells of Drosophila; details: PP-IX 69 mM, 24 h after administration, with 0.5 mM N-nitroso-N-ethylurea (ENU); cited from earlier work
# [5] = PP-IX 0.69 mM 24 h pretreatment alone, 120 wings
# [6] = PP-IX 6.9 mM 24 h pretreatment alone, 120 wings
# [7] = PP-IX 69 mM 24 h pretreatment alone, 160 wings
# [8] = PP-IX 0.69 mM 24 h pretreatment + 20 Gy gamma rays
# [9] = PP-IX 0.69 mM + 20 Gy gamma rays
# [10] = PP-IX 6.9 mM 24 h pretreatment + 20 Gy gamma rays
# [11] = PP-IX 6.9 mM + 20 Gy gamma rays
# [12] = PP-IX 69 mM 24 h pretreatment + 20 Gy gamma rays
# [13] = PP-IX 69 mM + 20 Gy gamma rays, m = 5
compound,measurement,setting,value
"C=CC1=C(C)c2cc3[nH]c(cc4nc(cc5[nH]c(cc1n2)c(C)c5CCC(=O)O)C(CCC(=O)O)=C4C)c(C)c3C=C [PP-IX, Protoporphyrin-IX]",Large single spots (>cells) per wing,[1]; [5],0.05 spots per wing
same,"Large single spots (>cells), number of spots",[1]; [5],6
same,Small single spots (1-2 cells) per wing,[1]; [5],0.33 spots per wing
same,"Small single spots (1-2 cells), number of spots",[1]; [5],40
same,Total spots per wing,[1]; [5],0.41 spots per wing
same,"Total spots, number of spots",[1]; [5],49
same,Twin spots per wing,[1]; [5],0.03 spots per wing
same,"Twin spots, number of spots",[1]; [5],3
same,"Total spots, statistical diagnosis",[1]; PP-IX 0.69 mM alone,−
same,"Large single spots (>cells), statistical diagnosis",[1]; PP-IX 0.69 mM alone,−
same,Large single spots (>cells) per wing,[1]; [6],0.05 spots per wing
same,"Large single spots (>cells), number of spots",[1]; [6],6
same,Small single spots (1-2 cells) per wing,[1]; [6],0.23 spots per wing
same,"Small single spots (1-2 cells), number of spots",[1]; [6],28
same,Total spots per wing,[1]; [6],0.28 spots per wing
same,"Total spots, number of spots",[1]; [6],34
same,Twin spots per wing,[1]; [6],0 spots per wing
same,"Twin spots, number of spots",[1]; [6],(0)
same,"Small single spots (1-2 cells), statistical diagnosis",[1]; PP-IX 6.9 mM alone,−
same,"Total spots, statistical diagnosis",[1]; PP-IX 6.9 mM alone,−
same,"Large single spots (>cells), statistical diagnosis",[1]; PP-IX 6.9 mM alone,−
same,Large single spots (>cells) per wing,[1]; [7],0.14 spots per wing
same,"Large single spots (>cells), number of spots",[1]; [7],23
same,Small single spots (1-2 cells) per wing,[1]; [7],0.51 spots per wing
same,"Small single spots (1-2 cells), number of spots",[1]; [7],81
same,Total spots per wing,[1]; [7],0.66 spots per wing
same,"Total spots, number of spots",[1]; [7],106
same,Twin spots per wing,[1]; [7],0.01 spots per wing
same,"Twin spots, number of spots",[1]; [7],2
same,Effect of PP-IX alone on basal mutation frequency,[1]; PP-IX 69 mM alone,doubled the basal mutation frequency
same,"Small single spots (1-2 cells), statistical diagnosis",[1]; PP-IX 69 mM alone,+
same,"Total spots, statistical diagnosis",[1]; PP-IX 69 mM alone,+
same,"Large single spots (>cells), statistical diagnosis",[1]; PP-IX 69 mM alone,−
same,Mutagenicity of PP-IX alone,"[1]; PP-IX 69 mM, damage comparable with 0.25 mM of CrO3",mutagenic
same,Induction of genetic damage by PP-IX alone,[1]; PP-IX 0.69 and 6.9 mM,did not induce genetic damage
same,Effect on genetic damage induced by CrO3,48 h-larvae mwh+/+flr^3; PP-IX 0.69 mM,significant decrease of damage in four of the five concentrations of CrO3 tested; also recorded: significantly reduced the genetic damage induced by all CrO3 concentrations tested
same,Effect on genetic damage induced by CrO3,48 h-larvae mwh+/+flr^3; PP-IX 6.9 mM,significantly decreased the frequency of damage induced by 2 and 2.5 mM of the mutagen
same,Effect on genetic damage induced by CrO3,48 h-larvae mwh+/+flr^3; PP-IX 69 mM,only reduced the damage induced by 2.5 mM
same,% of non-viable larvae,[2]; PP-IX 0.69 mM,21%
same,No. of viable larvae ± SEM,[2]; PP-IX 0.69 mM,394 ± 1.7
same,% of non-viable larvae,[2]; PP-IX 6.9 mM,11%
same,No. of viable larvae ± SEM,[2]; PP-IX 6.9 mM,447 ± 0.6
same,Reduction of toxicity compared to control,"[2]; PP-IX 6.9 mM, not significantly",5%
same,% of non-viable larvae,[2]; PP-IX 69 mM,26%
same,No. of viable larvae ± SEM,[2]; PP-IX 69 mM,368 ± 0.5
same,Toxicity compared to the control,"[2]; PP-IX 0.69, 6.9, 69 mM (three concentrations tested)",nontoxic; also recorded: not toxic
same,Large single spots (>cells) per wing,[3]; [8],1.16 spots per wing
same,"Large single spots (>cells), number of spots",[3]; [8],93
same,Small single spots (1-2 cells) per wing,[3]; [8],0.82 spots per wing
same,"Small single spots (1-2 cells), number of spots",[3]; [8],66
same,Total spots per wing,[3]; [8],2.07 spots per wing
same,"Total spots, number of spots",[3]; [8],166
same,Twin spots per wing,[3]; [8],0.08 spots per wing
same,"Twin spots, number of spots",[3]; [8],7
same,"Small single spots (1-2 cells), statistical diagnosis",[3]; [9],−
same,"Total spots, statistical diagnosis",[3]; [9],−
same,"Twin spots, statistical diagnosis","[3]; PP-IX 0.69 mM + 20 Gy gamma rays, m = 5",−
same,Large single spots (>cells) per wing,[3]; [10],1.84 spots per wing
same,"Large single spots (>cells), number of spots",[3]; [10],147
same,Small single spots (1-2 cells) per wing,[3]; [10],0.69 spots per wing
same,"Small single spots (1-2 cells), number of spots",[3]; [10],55
same,Total spots per wing,[3]; [10],2.67 spots per wing
same,"Total spots, number of spots",[3]; [10],214
same,Twin spots per wing,[3]; [10],0.15 spots per wing
same,"Twin spots, number of spots",[3]; [10],12
same,"Small single spots (1-2 cells), statistical diagnosis",[3]; [11],−
same,"Total spots, statistical diagnosis",[3]; [11],−
same,"Twin spots, statistical diagnosis","[3]; PP-IX 6.9 mM + 20 Gy gamma rays, m = 5",−
same,Large single spots (>cells) per wing,[3]; [12],1.52 spots per wing
same,"Large single spots (>cells), number of spots",[3]; [12],122
same,Small single spots (1-2 cells) per wing,[3]; [12],1.16 spots per wing
same,"Small single spots (1-2 cells), number of spots",[3]; [12],93
same,Total spots per wing,[3]; [12],2.76 spots per wing
same,"Total spots, number of spots",[3]; [12],221
same,Twin spots per wing,[3]; [12],0.07 spots per wing
same,"Twin spots, number of spots",[3]; [12],6
same,"Small single spots (1-2 cells), statistical diagnosis",[3]; PP-IX 69 mM + 20 Gy gamma rays,−
same,"Total spots, statistical diagnosis",[3]; PP-IX 69 mM + 20 Gy gamma rays,−
same,"Large single spots (>cells), statistical diagnosis",[3]; [13],−
same,"Twin spots, statistical diagnosis",[3]; [13],−
same,Effect on damage induced by gamma rays,"[3]; PP-IX all tested concentrations, 20 Gy",no effect; also recorded: Absence of an inhibitor effect
same,Increase of catalase (CAT) activity,rats of the CF1 strain; after 2 h of administration,30%
same,Lipid peroxidation,rats of the CF1 strain,induced lipid peroxidation
same,Superoxide dismutase (SOD) enzyme,rats of the CF1 strain,increased 24 h after administration
same,"Half life, Sod deficient strain",Drosophila strain; Sod deficient strain,half life was reduced
same,"Lifespan, wild strain",Drosophila strain; wild Drosophila strain,prolong the lifespan
same,Mutagenicity in combination with ENU,[4],mutagenic
